Source: ChEMBL document CHEMBL1138751, “Dipeptidomimetic ketomethylene isosteres as pro-moieties for drug transport via the human intestinal di-/tripeptide transporter hPEPT1: design, synthesis, stability, and biological investigations” (J Med Chem, 2004)

Assays:
[1] = biological target: T1, Solute carrier family 15 member 1 (Homo sapiens, UniProt P46059); experiment: Affinity for hPEPT1 in mature Caco-2 cell monolayers using [14C]-Gly-Sar
T1 sequence (P46059 whole entry): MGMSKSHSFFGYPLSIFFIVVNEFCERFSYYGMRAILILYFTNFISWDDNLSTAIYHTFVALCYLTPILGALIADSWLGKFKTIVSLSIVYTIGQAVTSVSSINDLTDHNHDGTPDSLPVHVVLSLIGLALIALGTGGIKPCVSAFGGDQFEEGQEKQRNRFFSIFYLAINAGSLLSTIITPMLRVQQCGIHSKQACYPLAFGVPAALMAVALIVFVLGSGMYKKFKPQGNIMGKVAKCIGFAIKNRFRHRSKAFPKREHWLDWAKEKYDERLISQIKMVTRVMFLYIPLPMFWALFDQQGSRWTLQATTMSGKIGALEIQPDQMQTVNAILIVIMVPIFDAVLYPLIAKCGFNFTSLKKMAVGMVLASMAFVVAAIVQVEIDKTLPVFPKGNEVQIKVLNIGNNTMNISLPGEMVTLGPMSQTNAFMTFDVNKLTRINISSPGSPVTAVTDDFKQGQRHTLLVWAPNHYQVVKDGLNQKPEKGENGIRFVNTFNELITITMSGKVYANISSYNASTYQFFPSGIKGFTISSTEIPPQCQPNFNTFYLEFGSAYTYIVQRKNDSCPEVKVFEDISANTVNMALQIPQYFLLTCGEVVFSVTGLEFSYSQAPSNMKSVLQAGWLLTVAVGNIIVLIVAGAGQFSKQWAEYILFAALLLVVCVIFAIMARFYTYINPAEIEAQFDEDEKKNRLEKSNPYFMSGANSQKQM
How it was run: (§1)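 Caco-2 monolayers on Transwell filters, used 25–27 days after seeding (TEER 354 ± 41 […]). Compound at varying concentrations plus 0.5 μCi [14C]-Gly-Sar in apical MES-buffered HBSS (pH 6.0, 0.05% BSA); HEPES buffer (pH 7.4) basolateral. Incubated 5 min at 37 °C with shaking, washed with ice-cold HBSS, and cell-associated radioactivity counted. Inhibition fitted to a Hill-type equation for IC50; Ki derived by Cheng–Prusoff using Gly-Sar Km 1.1 mM. Duplicates in three passages.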

[2] = biological target: T1, Solute carrier family 15 member 1; experiment: Inhibition of [14C]Gly-Sar transport by hPEPT1 in Caco-2 cell monolayers; format: cell-based; how it was run: as §1

| Structure (SMILES) | Ki [1] | IC50 [2] |
| --- | --- | --- |
| N[C@@H](Cc1ccccc1)C(=O)CCC(=O)OCc1ccccc1 | 905 µM | 915 µM |
| N[C@@H](Cc1ccccc1)C(=O)C[C@@H](CC(=O)OCc1ccccc1)C(=O)O | 68 µM | 69 µM |
| NC(CC(=O)OCc1ccccc1)C(=O)CCC(=O)O (stereo not given) | 417 µM | 422 µM |
| CC(C)[C@H](N)C(=O)CCC(=O)OCc1ccccc1 | 133 µM | 134 µM |
| CC(C)[C@H](N)C(=O)C[C@@H](CC(=O)OCc1ccccc1)C(=O)O | 19 µM | 19 µM |
